Measured values: ChEMBL document CHEMBL4811229, “Leveraging Peptaibol Biosynthetic Promiscuity for Next-Generation Antiplasmodial Therapeutics” (J Nat Prod, 2021)
pEC50: −log10 of the molar value. Where a SMILES comes first, the peptide text is derived from it. [ ]: non-standard residue; d: D form. The star is where a group is joined. X1 = CC(C)C[C@@H](C[N+]1=C2CCCN2CCC1)N*; Pip = O=C(O)[C@@H]1CCCCN1; Iva = CC[C@](C)(N)C(=O)O; Aib = CC(C)(N)C(=O)O; βAla = NCCC(=O)O

What was measured:
[1] = Selectivity index, ratio of EC50 for human HepG2 cells to EC50 for antiplasmodial activity against multidrug-resistant Plasmodium falciparum Dd2 infected in human A-positive erythrocytes; format: toxicity, cell-based; conditions: read-out: Ratio EC50
Plasmodium falciparum = experiment: Antiplasmodial activity against multidrug-resistant Plasmodium falciparum Dd2 infected in human A-positive erythrocytes assessed as reduction in parasitemia incubated for 72 hrs by fluorescence-based SYBR-Green-1 assay; format: functional, organism-based; conditions: Dd2, Erythrocyte
HepG2 = experiment: Cytotoxicity against human HepG2 cells assessed as decrease in cell viability measured after 48 hrs by MTS assay; format: cell-based; conditions: HepG2, 48 h
Summary of the method: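 After 48 h at 37 °C and 5% CO2, MTS was added for 4 h and absorbance read at 490 nm. Values were normalized to Triton X-100-lysed wells (0% growth) and untreated wells. EC50 is the mean of triplicate experiments.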

Structure (SMILES)	selectivity ratio [1]	pEC50 (Plasmodium falciparum)	pEC50 (HepG2)
CC(=O)NC(C)(C)C(=O)N[C@@H](C)C(=O)N[C@@H](C)C(=O)N[C@@H](C)C(=O)NC(C)(C)C(=O)NC(C)(C)C(=O)N[C@@H](CCC(N)=O)C(=O)NC(C)(C)C(=O)N[C@@H](CC(C)C)C(=O)NC(C)(C)C(=O)NCC(=O)N[C@@H](CC(C)C)C(=O)NC(C)(C)C(=O)N1CCC[C@H]1C(=O)N[C@H](C(=O)NC(C)(C)C(=O)NC(C)(C)C(=O)N[C@@H](CCC(N)=O)C(=O)N[C@@H](CCC(N)=O)C(=O)N[C@H](CO)Cc1ccccc1)C(C)C (HELM PEPTIDE1{[ac].[Aib].A.A.A.[Aib].[Aib].Q.[Aib].L.[Aib].G.L.[Aib].P.V.[Aib].[Aib].Q.Q.[OC[C@H](Cc1ccccc1)N[*:1]]}$$$$V2.0)	18	6.49	5.24
CC[C@@](C)(NC(=O)[C@H](CC(C)C)NC(=O)C(C)(C)NC(=O)[C@@H]1CCCN1C(=O)C(C)(C)NC(=O)[C@@H](NC(=O)[C@H](C)NC(=O)[C@@H]1CCCN1C(=O)C(C)(C)NC(=O)[C@H](CC(C)C)NC(=O)[C@H](CCC(N)=O)NC(=O)C(C)(C)NC(C)=O)C(C)C)C(=O)N1CCC[C@H]1C(=O)N[C@H](CO)CC(C)C	> 19	5.88	< 4.60
CC[C@](C)(NC(=O)[C@H](CC(C)C)NC(=O)[C@H](C)NC(=O)C(C)(C)NC(=O)[C@@H]1CCCCN1C(=O)C(C)(C)NC(=O)C(C)(C)NC(=O)CNC(=O)CCNC(=O)[C@H](CC(C)C)NC(=O)C(C)(C)NC(=O)C(C)(C)NC(=O)[C@@H]1CCCCN1C(=O)C(C)(C)NC(=O)[C@@H]1CCCCN1C(C)=O)C(=O)N[C@@H](CC(C)C)C[N+]1=C2CCCN2CCC1 (Ac-[Pip][Aib][Pip][Aib][Aib]L[βAla]G[Aib][Aib][Pip][Aib]AL[Iva]-X1)	> 64	6.41	< 4.60
CC[C@H](C)[C@H](NC(=O)[C@H](CO)NC(=O)[C@@H]1CCCN1C(=O)C(C)(C)NC(=O)[C@H](CC(C)C)NC(=O)[C@H](CC(N)=O)NC(=O)C(C)(C)NC(C)=O)C(=O)NC(C)(C)C(=O)N1CCC[C@H]1C(=O)NC(C)(C)C(=O)N[C@@H](CC(C)C)C(=O)NC(C)(C)C(=O)N1CCC[C@H]1C(=O)N[C@H](CO)CC(C)C (HELM PEPTIDE1{[ac].[Aib].N.L.[Aib].P.S.I.[Aib].P.[Aib].L.[Aib].P.[CC(C)C[C@@H](CO)N[*:1]]}$$$$V2.0)	> 40	6.20	< 4.60
CC[C@](C)(NC(=O)[C@H](CC(C)C)NC(=O)[C@H](C)NC(=O)C(C)(C)NC(=O)[C@@H]1CCCCN1C(=O)C(C)(C)NC(=O)C(C)(C)NC(=O)CNC(=O)CCNC(=O)[C@H](CC(C)C)NC(=O)C(C)(C)NC(=O)[C@](C)(CC)NC(=O)[C@@H]1CCCCN1C(=O)C(C)(C)NC(=O)[C@@H]1CCCCN1C(C)=O)C(=O)N[C@@H](CC(C)C)C[N+]1=C2CCCN2CCC1 [EFRAPEPTIN G] (Ac-[Pip][Aib][Pip][Iva][Aib]L[βAla]G[Aib][Aib][Pip][Aib]AL[Iva]-X1)	> 54	6.34	< 4.60
CC(=O)NC(C)(C)C(=O)N[C@@H](C)C(=O)N[C@@H](C)C(=O)N[C@@H](C)C(=O)NC(C)(C)C(=O)NC(C)(C)C(=O)N[C@@H](CCC(N)=O)C(=O)NC(C)(C)C(=O)N[C@H](C(=O)NC(C)(C)C(=O)NCC(=O)N[C@@H](CC(C)C)C(=O)NC(C)(C)C(=O)N1CCC[C@H]1C(=O)N[C@H](C(=O)NC(C)(C)C(=O)NC(C)(C)C(=O)N[C@@H](CCC(N)=O)C(=O)N[C@@H](CCC(N)=O)C(=O)N[C@H](CO)Cc1ccccc1)C(C)C)C(C)C (HELM PEPTIDE1{[ac].[Aib].A.A.A.[Aib].[Aib].Q.[Aib].V.[Aib].G.L.[Aib].P.V.[Aib].[Aib].Q.Q.[OC[C@H](Cc1ccccc1)N[*:1]]}$$$$V2.0)	17	6.25	5.03
